Assay results as given in paper PMC8056739 (British Journal of Clinical Pharmacology, 2020).
Several values for one entry are separate records, joined by “and”; a condition that tells them apart may be missing. Equal values may be shown once.

Columns and labels:
[1] = cited from earlier work
[2] = Population PK model of peficitinib in RA patients; assay type: in vivo, human
Procedure, shortened: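 RA patients' plasma levels measured by validated LC–MS/MS (LLOQ 0.25 ng/mL) from trough and post-dose samples. BLQ values, samples >48 h after dosing (or <19 h in RAJ1), and outliers (>mean+3×SD of log trough per arm) were excluded. NONMEM, FOCE with interaction, healthy-volunteer model as prior (NWPRI penalty). 2-compartment model, exponential IIV, proportional residual. Stepwise covariate selection, power function centred on mean. 1000 bootstrap runs.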

[3] = Prior population PK model of peficitinib in healthy volunteers; assay type: in vivo; conditions: human, plasma, oral, 150 mg
Procedure, shortened: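 Healthy-volunteer plasma levels from five clinical pharmacology studies, excluding renal/hepatic-impairment subjects. Validated LC–MS/MS (LLOQ 0.25 ng/mL), BLQ values unused. NONMEM, FOCE with interaction. 2-compartment model, five absorption schemes compared, exponential IIV, proportional residual. Covariates tested on CL: age, weight, MDRD eGFR, liver enzymes, bilirubin. Selection stepwise (forward .01, backward .001). Assessed by goodness-of-fit plots and visual predictive check.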

[4] = RA patient model, 1000 bootstrap runs
[5] = RA patient model, √(exp(ω^2)-1) × 100

ALAG, absorption lag time (estimate) ([2]; RA patient model): 0.132 h
D, duration of zero-order absorption (estimate) ([2]; RA patient model): 1.37 h
Ka, first-order absorption rate constant (estimate) ([2]; RA patient model): 5.83 L/h
Vc, apparent distribution volume of the central compartment (estimate) ([2]; RA patient model): 280 L
Vp, apparent distribution volume of the peripheral compartment (estimate) ([2]; RA patient model): 122 L
CL, apparent total systemic clearance (estimate) ([2]; RA patient model, population estimate, oral): 91.7 L/h
ALAG, bootstrap median [2, 4]: 0.132 h
D, bootstrap median [2, 4]: 1.36 h
Ka, bootstrap median [2, 4]: 5.82 L/h
Q, bootstrap median [2, 4]: 10.2 L/h
Vc, bootstrap median [2, 4]: 279 L
Vp, bootstrap median [2, 4]: 122 L
Covariate eGFR on CL (exponent of power function, estimate) ([2]; RA patient model, eGFR centred at 91.5 mL/min/1.73m^2): 0.213
Covariate LYM (lymphocyte count) on CL (exponent of power function, estimate) ([2]; RA patient model, lymphocyte count centred at 1550 10^6/L): −0.104
Interindividual variability of CL [2, 5]: 25.7%
Interindividual variability of Vc [2, 5]: 39.2%
clearance ([2]; human, plasma, oral): 1530 mL/min
Model predicted mean change in CL from population mean CL ([2]; patients with observed maximum eGFR of 188 mL/min/1.73m^2): 16.7%
Model predicted mean change in CL from population mean CL ([2]; patients with observed maximum lymphocyte count of 4600 10^6/L): −10.7%
Model predicted mean change in CL from population mean CL ([2]; patients with observed minimum eGFR of 36.4 mL/min/1.73m^2): −17.8%
Model predicted mean change in CL from population mean CL ([2]; patients with observed minimum lymphocyte count of 500 10^6/L): 12.3%
clearance [3]: 1390 mL/min
Structure (SMILES): NC(=O)c1cnc2[nH]ccc2c1N[C@@H]1[C@@H]2CC3C[C@H]1C[C@@](O)(C3)C2 [peficitinib]
Exposure in healthy Japanese compared with Caucasian [1]: greater
Mean exposure in subjects with moderate hepatic impairment [1]: increases
Mean AUCinf ([1]; healthy subjects, single dose 450 mg): 4660 ng·h/mL
Tolerability ([1]; healthy subjects, single dose up to 450 mg): tolerability was shown
Dose proportionality of exposure ([1]; healthy volunteers, single doses 3–300 mg): dose‐proportional exposure
Increase of AUCinf by food intake ([1]; healthy volunteers): 27% and 36% and 27–36%
Mean terminal half-life (t1/2) ([1]; healthy volunteers): 2.8 to 12.9 h
Time to maximum observed concentration (Tmax) ([1]; healthy volunteers): 1.0 to 1.8 h
Urinary excretion of peficitinib, share of the oral dose ([1]; healthy volunteers): 9–15%
Exposure in subjects with versus without renal impairment ([1]; single, oral 150 mg dose): comparable
